Reference: ChEMBL document CHEMBL3259555, “Aromatic diacylhydrazine derivatives as a new class of polo-like kinase 1 (PLK1) inhibitors” (Eur J Med Chem, 2014)

Experiments:
[1] = Cytotoxicity against macrophage (unknown origin) assessed as reduction in cell viability after 24 hrs by MTT assay; assay type: cell-based; conditions: macrophages (unknown origin)
Procedure, shortened: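 Macrophages plated at 5×10⁵ cells per well with a range of compound concentrations and incubated 24 h at 37 °C, 5% CO₂. MTT (4 mg/mL stock) added for the final 4 h, plate centrifuged, supernatant removed, DMSO added, absorbance read at 570 nm. Triplicate wells per concentration, assay repeated three times; CC50 (50% viability reduction) given as mean ± SD.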

cells = conditions: Homo sapiens, Cancer cell lines, 48 h

Structure (SMILES)	IC50 (cells) [µM]	CC50 at 24 h [1] [µM]
O=C(/C=C/c1ccccc1F)NNC(=O)c1ccc2c(c1)OCCO2	4.51	302
Cc1ccc(/C=C/C(=O)NNC(=O)c2ccc3c(c2)OCCO3)cc1	1.05	332
O=C(/C=C/c1ccccc1)NNC(=O)c1ccc2c(c1)OCCO2	0.55	312
O=C(/C=C/c1ccc(F)cc1)NNC(=O)c1ccc2c(c1)OCCO2	0.99	319
O=C(/C=C/c1ccccc1Br)NNC(=O)c1ccc2c(c1)OCCO2	2.11	315
Cc1ccccc1/C=C/C(=O)NNC(=O)c1ccc2c(c1)OCCO2	7.71	268
O=C(/C=C/c1ccc(Cl)cc1)NNC(=O)c1ccc2c(c1)OCCO2	1.13	309
O=C(/C=C/c1ccc([N+](=O)[O-])cc1)NNC(=O)c1ccc2c(c1)OCCO2	0.61	295
COc1ccccc1/C=C/C(=O)NNC(=O)c1ccc2c(c1)OCCO2	8.06	312
O=C(/C=C/c1ccccc1[N+](=O)[O-])NNC(=O)c1ccc2c(c1)OCCO2	0.89	257
O=C(/C=C/c1ccccc1Cl)NNC(=O)c1ccc2c(c1)OCCO2	4.88	285
O=C(/C=C/c1ccc(Br)cc1)NNC(=O)c1ccc2c(c1)OCCO2	2.33	259

Second part, led by results:

IC50 (cells) [µM]	Structure (SMILES)	CC50 at 24 h [1] [µM]
3.56	O=C(/C=C/c1cccc(Cl)c1)NNC(=O)c1ccc2c(c1)OCCO2	391
0.93	COc1ccc(/C=C/C(=O)NNC(=O)c2ccc3c(c2)OCCO3)cc1	319
3.33	O=C(/C=C/c1cccc(Br)c1)NNC(=O)c1ccc2c(c1)OCCO2	351
1.56	O=C(/C=C/c1cccc([N+](=O)[O-])c1)NNC(=O)c1ccc2c(c1)OCCO2	323
2.89	Cc1cccc(/C=C/C(=O)NNC(=O)c2ccc3c(c2)OCCO3)c1	281
0.17	COc1cccc(/C=C/C(=O)NNC(=O)c2ccc3c(c2)OCCO3)c1	398
4.11	O=C(/C=C/c1cccc(F)c1)NNC(=O)c1ccc2c(c1)OCCO2	221
